Broadly, the Ki is a measure of affinity in units of concentration, obtained from inhibition or displacement. As usually defined, the AUC(0-inf) is the area under the concentration-time curve extrapolated to infinity. A lower AUC(0-inf) goes with low exposure. As a reminder, the half-life is how long it takes for the measured level to halve. A low value points to fast loss. In general, Cmax refers to the maximum level reached in the sampled fluid or tissue. As a reminder, the Tmax is the time from dosing to the highest level. What is called GI50 is the concentration that inhibits growth by half. The IC50 is the point on the concentration scale where inhibition reaches its midpoint. Low readings indicate greater potency, high ones weaker potency. For orientation: Kd means the concentration at which binding is half-saturated. The low end stands for higher affinity, the high end for lower affinity. A word on the Kp: it is the ratio of the level in a tissue or fluid to that in plasma or blood.

The source of these data is ChEMBL document CHEMBL2157917, “Targeting conserved water molecules: design of 4-aryl-5-cyanopyrrolo[2,3-d]pyrimidine Hsp90 inhibitors using fragment-based screening and structure-based optimization” (Bioorg Med Chem, 2012).

Values joined by “and” are separate entries in the source; they are usually repeats but may differ in a detail not shown here. Equal entries are not always repeated. Some results are limits rather than exact numbers.

Data set [1] deals with Heat shock protein HSP 90-beta (Homo sapiens, UniProt P08238). The data set can be described thus: Inhibition of fluorescently labeled VER51001 binding to full length human HSP90beta after 30 mins by fluorescence polarization assay.
Heat shock protein HSP 90-beta, sequence (P08238 whole entry): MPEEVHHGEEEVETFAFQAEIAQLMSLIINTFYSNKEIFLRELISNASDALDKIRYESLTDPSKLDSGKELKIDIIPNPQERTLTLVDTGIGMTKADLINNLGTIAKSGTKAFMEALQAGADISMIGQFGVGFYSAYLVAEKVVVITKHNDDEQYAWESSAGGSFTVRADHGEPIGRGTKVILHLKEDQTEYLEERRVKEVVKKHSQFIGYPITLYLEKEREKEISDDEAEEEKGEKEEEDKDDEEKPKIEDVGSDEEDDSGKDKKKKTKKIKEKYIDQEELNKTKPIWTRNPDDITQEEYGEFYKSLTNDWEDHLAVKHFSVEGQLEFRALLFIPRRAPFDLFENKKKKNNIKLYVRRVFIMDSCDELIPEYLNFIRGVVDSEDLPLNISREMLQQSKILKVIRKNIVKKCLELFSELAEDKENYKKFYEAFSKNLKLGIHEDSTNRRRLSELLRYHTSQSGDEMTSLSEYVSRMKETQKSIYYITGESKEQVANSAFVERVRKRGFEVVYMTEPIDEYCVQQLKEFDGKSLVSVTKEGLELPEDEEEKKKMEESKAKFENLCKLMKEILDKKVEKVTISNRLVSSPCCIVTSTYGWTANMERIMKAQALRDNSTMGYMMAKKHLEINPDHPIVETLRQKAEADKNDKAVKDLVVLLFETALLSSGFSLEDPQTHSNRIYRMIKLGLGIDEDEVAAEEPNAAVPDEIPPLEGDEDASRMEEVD
Data set [2] in a line: AUC (0 to infinity) in Balb-C mouse muscle at 5 mg/kg, po. The class given is ADME, organism-based, Muscle tissue. The arrangement: time infinity, dose 5 mg/kg, route oral.
Data set [3] in a line: Half life in Balb-C mouse plasma at 5 mg/kg, po. More on the design: dose 5 mg/kg, route oral. The class given is ADME, organism-based.
Data set [4] can be described thus: Cmax in Balb-C mouse muscle at 5 mg/kg, po. The class given is ADME, organism-based, Muscle tissue. More on the design: dose 5 mg/kg, route oral.
A short description of data set [5]: Tmax in Balb-C mouse muscle at 5 mg/kg, po. The format is ADME, organism-based, Muscle tissue. The arrangement: dose 5 mg/kg, route oral.
Data set [6] deals with MDA-MB-468. The data set can be described thus: Antiproliferative activity against human MDA-MB-468 cells after 4 days by SRB method. The format is functional. The following applies: MDA-MB-468, 96 h.
The nature of data set [7]: AUC (0 to infinity) in Balb-C mouse kidney at 5 mg/kg, po. The class given is ADME, organism-based. More on the design: time infinity, dose 5 mg/kg, route oral.
Data set [8] is described as follows: AUC (0 to infinity) in Balb-C mouse plasma at 5 mg/kg, po. The format is ADME, organism-based. More on the design: time infinity, dose 5 mg/kg, route oral.
Data set [9] deals with UGT. Nature of the data set: Intrinsic clearance in human liver microsomes assessed as UGT-mediated glucuronidation after 30 mins by LC-MS/MS analysis. The class given is ADME, Microsome. The conditions noted are these: read-out: CLH. For orientation: Liver microsomes are vesicles of endoplasmic reticulum, rich in cytochrome P450 enzymes.
Data set [10] deals with T1, Voltage-gated inwardly rectifying potassium channel KCNH2 (Homo sapiens, UniProt Q12809). The data set can be described thus: Displacement of [3H]-dofetilide from human ERG. A general note: Loss of bound radioactivity is the signal in a displacement assay; it reports binding, not function.
T1 sequence (Q12809 whole entry): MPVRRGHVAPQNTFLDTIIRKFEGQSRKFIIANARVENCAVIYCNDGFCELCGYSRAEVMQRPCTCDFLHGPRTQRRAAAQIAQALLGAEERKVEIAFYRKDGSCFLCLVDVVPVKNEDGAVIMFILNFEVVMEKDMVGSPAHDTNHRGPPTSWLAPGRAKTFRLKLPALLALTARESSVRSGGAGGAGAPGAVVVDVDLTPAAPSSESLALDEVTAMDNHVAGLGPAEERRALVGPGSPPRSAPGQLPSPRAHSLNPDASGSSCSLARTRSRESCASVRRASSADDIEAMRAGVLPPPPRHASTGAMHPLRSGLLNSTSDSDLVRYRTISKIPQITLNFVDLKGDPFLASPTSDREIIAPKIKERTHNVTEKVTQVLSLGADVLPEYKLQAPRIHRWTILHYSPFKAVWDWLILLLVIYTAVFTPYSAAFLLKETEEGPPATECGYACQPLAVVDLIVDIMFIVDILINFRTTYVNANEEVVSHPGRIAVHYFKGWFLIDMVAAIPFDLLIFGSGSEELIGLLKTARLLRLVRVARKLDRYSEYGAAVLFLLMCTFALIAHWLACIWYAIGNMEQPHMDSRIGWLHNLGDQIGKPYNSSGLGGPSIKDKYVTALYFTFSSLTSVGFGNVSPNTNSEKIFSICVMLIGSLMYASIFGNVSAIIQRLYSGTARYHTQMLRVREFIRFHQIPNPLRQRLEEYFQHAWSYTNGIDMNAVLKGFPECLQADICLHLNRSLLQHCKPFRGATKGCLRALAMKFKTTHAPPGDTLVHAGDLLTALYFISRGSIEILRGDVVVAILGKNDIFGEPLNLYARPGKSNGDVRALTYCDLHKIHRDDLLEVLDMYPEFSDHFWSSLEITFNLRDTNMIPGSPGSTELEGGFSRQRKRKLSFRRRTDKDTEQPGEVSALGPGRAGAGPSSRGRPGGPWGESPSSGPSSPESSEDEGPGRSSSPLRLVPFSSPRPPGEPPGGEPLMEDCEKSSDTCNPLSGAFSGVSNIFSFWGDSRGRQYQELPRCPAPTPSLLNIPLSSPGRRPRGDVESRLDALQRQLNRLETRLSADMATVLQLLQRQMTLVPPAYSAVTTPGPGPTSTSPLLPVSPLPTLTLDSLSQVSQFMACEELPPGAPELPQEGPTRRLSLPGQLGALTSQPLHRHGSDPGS
Data set [11] is described as follows: Binding affinity to HSP90 after 30 mins by ITC assay. The essentials: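 Isothermal titration calorimetry at 25 °C with stirring at 1000 rpm. Ligands came from a 20 mM DMSO stock and were run in dialysis buffer with 1% DMSO. Ligand 10 µM in the cell, protein 100–200 µM in the syringe, 8–16 injections at 300 s spacing. One-site fit.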
(ITC needs no label: the signal is the heat of the interaction.)

Data set [12] in a line: Half life in Balb-C mouse kidney at 5 mg/kg, po. The format is ADME, organism-based. More on the design: dose 5 mg/kg, route oral.
Data set [13] in a line: Ratio of drug level in muscle to plasma of Balb-C mouse at 5 mg/kg, po. The class given is ADME, organism-based. The arrangement: dose 5 mg/kg, route oral.
Data set [14] concerns the target T1, Voltage-gated inwardly rectifying potassium channel KCNH2. The data set can be described thus: Inhibition of human ERG expressed in HEK293 cells by voltage-clamp method. The format is cell-based.
Data set [15] in a line: Tmax in Balb-C mouse plasma at 5 mg/kg, po. The format is ADME, organism-based. The arrangement: dose 5 mg/kg, route oral.
Data set [16] in a line: Cmax in Balb-C mouse kidney at 5 mg/kg, po. The class given is ADME, organism-based. The arrangement: dose 5 mg/kg, route oral.
A short description of data set [17]: Cmax in Balb-C mouse plasma at 5 mg/kg, po. The class given is ADME, organism-based. The arrangement: dose 5 mg/kg, route oral.
Data set [18] can be described thus: Ratio of drug level in kidney to plasma of Balb-C mouse at 5 mg/kg, po. The format is ADME, organism-based. The arrangement: dose 5 mg/kg, route oral.
The nature of data set [19]: Half life in Balb-C mouse muscle at 5 mg/kg, po. The class given is ADME, organism-based, Muscle tissue. The arrangement: dose 5 mg/kg, route oral.
The nature of data set [20]: Tmax in Balb-C mouse kidney at 5 mg/kg, po. The format is ADME, organism-based. The arrangement: dose 5 mg/kg, route oral.
Data set [21] relates to BT-474. The data set can be described thus: Antiproliferative activity against human BT474 cells after 4 days by SRB method. The format is functional. The conditions noted are these: BT-474, 96 h.
Data set [22] relates to HCT-116. Nature of the data set: Antiproliferative activity against human HCT116 cells after 4 days by SRB method. The class given is functional. The conditions noted are these: HCT-116, 96 h.

Molecule `COc1cc(Cl)c(-c2nc(SCC(=O)N(C)C)nc3[nH]cc(C#N)c23)cc1OC` returned a Ki in data set [1] below 1 nM. Besides, the values for the AUC(0-inf) in data set [2], in data set [7] and in data set [8] were 231 ng·h/mL, 6920 ng·h/mL and 297 ng·h/mL, respectively. The half-life in [3] is 84 min; in [12], 72 min; in data set [19], 144 min. Further, the Cmax was 158 nM and 68 ng/mL in [4]; 12.5 µM and 5390 ng/mL in [16]; 553 nM and 239 ng/mL in [17]. The Tmax in [5], in [15] and in [20] was 15 min in each case. Also, the GI50 in [6] was 30 nM; in [21], 34 nM; in data set [22] it was 32 nM. The microsomal CLint in [9] worked out at 4 µL/min/mg. In addition, the IC50 in data set [10] and in data set [14] was above 30000 nM each time. In addition, the Kd in data set [11] is below 3 nM. Further, the figures for the Kp in data set [13] and in data set [18] were 0.8 and 23.3, respectively.
